1 compound from ChEMBL document CHEMBL1154352, “Toll-like receptor 7 selective synthetic oligoribonucleotide agonists: synthesis and structure-activity relationship studies” (J Med Chem, 2009) can be followed below.

What all share (assay type): functional, organism-based
Parameters in all cases: dose 10 mg/kg

In assay [1] the test system is Mus musculus. In words: Immunomodulatory activity in wild-type C57BL/6 mouse assessed as induction of IL12 release at 10 mg/kg, sc after 2 hrs by ELISA. The method, boiled down: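 Female C57BL/6 wild-type mice, 5–8 weeks old, n=3; compounds given subcutaneously at 10 or 25 mg/kg. Retro-orbital blood at 2 h; serum cytokines by mouse Luminex multiplex or IL-12 ELISA.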
(In an ELISA, binding on a coated surface is turned into a signal by an enzyme label.)

In assay [2] the test system is Mus musculus. In words: Immunomodulatory activity in TLR9 knockout C57BL/6 mouse assessed as induction of IL12 release at 10 mg/kg, sc after 2 hrs by ELISA. In a few lines: (§1)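 Male 8-week-old TLR9-/-, TLR7-/- or MyD88-/- mice on C57BL/6 background, n=3; single subcutaneous 10 mg/kg dose. Blood collected 2 h later by retro-orbital bleeding; serum IL-12 by ELISA.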

Assay [3] deals with Mus musculus. Briefly: Immunomodulatory activity in TLR7 knockout C57BL/6 mouse assessed as induction of IL12 release at 10 mg/kg, sc after 2 hrs by ELISA. The method, boiled down: as §1

Activity calls are given as the source filed them. No cut-off for these calls is given here.

With `Nc1ccn([C@@H]2O[C@H](COP(=O)(S)O[C@H]3[C@@H](O)[C@H](n4cnc5c(N)ncnc54)O[C@@H]3CO)[C@@H](OP(=O)(S)OC[C@H]3O[C@@H](n4ccc(=O)[nH]c4=O)[C@H](O)[C@@H]3OP(=O)(S)OC[C@H]3O[C@@H](n4ccc5c(=O)[nH]c(N)nc54)[C@H](O)[C@@H]3OP(=O)(S)OC[C@H]3O[C@@H](n4ccc(N)nc4=O)[C@H](O)[C@@H]3OP(=O)(S)OC[C@H]3O[C@@H](n4ccc5c(=O)[nH]c(N)nc54)[C@H](O)[C@@H]3OP(=O)(S)OC[C@H]3O[C@@H](n4cnc5c(N)ncnc54)[C@H](O)[C@@H]3OP(=O)(S)OC[C@H]3O[C@@H](n4ccc5c(=O)[nH]c(N)nc54)[C@H](O)[C@@H]3OP(=O)(S)OC[C@H]3O[C@@H](n4ccc(N)nc4=O)[C@H](O)[C@@H]3OP(=O)(S)OC[C@H]3O[C@@H](n4ccc(=O)[nH]c4=O)[C@H](O)[C@@H]3OP(=O)(S)OC[C@H]3O[C@@H](n4ccc(=O)[nH]c4=O)[C@H](O)[C@@H]3OP(=O)(S)OCC(O)COP(=O)(S)O[C@H]3[C@@H](O)[C@H](n4ccc(=O)[nH]c4=O)O[C@@H]3COP(=O)(S)O[C@H]3[C@@H](O)[C@H](n4ccc(=O)[nH]c4=O)O[C@@H]3COP(=O)(S)O[C@H]3[C@@H](O)[C@H](n4ccc(N)nc4=O)O[C@@H]3COP(=O)(S)O[C@H]3[C@@H](O)[C@H](n4ccc5c(=O)[nH]c(N)nc54)O[C@@H]3COP(=O)(S)O[C@H]3[C@@H](O)[C@H](n4cnc5c(N)ncnc54)O[C@@H]3COP(=O)(S)O[C@H]3[C@@H](O)[C@H](n4ccc5c(=O)[nH]c(N)nc54)O[C@@H]3COP(=O)(S)O[C@H]3[C@@H](O)[C@H](n4ccc(N)nc4=O)O[C@@H]3COP(=O)(S)O[C@H]3[C@@H](O)[C@H](n4ccc5c(=O)[nH]c(N)nc54)O[C@@H]3COP(=O)(S)O[C@H]3[C@@H](O)[C@H](n4ccc(=O)[nH]c4=O)O[C@@H]3COP(=O)(S)O[C@H]3[C@@H](O)[C@H](n4ccc(N)nc4=O)O[C@@H]3COP(=O)(S)O[C@H]3[C@@H](O)[C@H](n4cnc5c(N)ncnc54)O[C@@H]3CO)[C@H]2O)c(=O)n1` (stereo partly drawn), the outcome in the assay on Mus musculus [1] and in the assay with Mus musculus [2] was Active. Moreover, the outcome in the assay on Mus musculus [3] was inactive.
